Test [1] concerns Nucleic Acid. The experiment in a line: Binding affinity to double stranded DNA retardation of oligonucleotide movement by agarose gel electrophoresis. Format: nucleic-acid assay.
In test [2] the test system is Nucleic Acid. Briefly: Binding affinity to single stranded AT-rich oligonucleotide assessed as retardation of oligonucleotide movement by agarose gel electrophoresis. Format: nucleic-acid assay.
Test [3] concerns Streptococcus mutans. The experiment in a line: Antibacterial activity against Streptococcus mutans ATCC 33402 in presence of 30 nM single stranded DNA. Format: functional, organism-based.
In test [4] the test system is Streptococcus mutans. The experiment in a line: Antibacterial activity against Streptococcus mutans ATCC 33402 after 18 to 24 hrs. Format: functional. In short, it runs like this: (§1)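 Exponential-phase overnight culture in the organism's growth medium, adjusted to 4.5 × 10⁵ CFU/ml and added to serial compound dilutions in 96-well plates; 37°C for 18 to 24 h in a humidified container. MIC = lowest concentration preventing visible turbidity. Triplicate.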

Test [5] relates to Streptococcus mutans. Briefly: Antibacterial activity against Streptococcus mutans isolate N32 after 18 to 24 hrs. Format: functional. In short, it runs like this: as §1
For test [6], the system named is Streptococcus mutans. Briefly: Antibacterial activity against Streptococcus mutans isolate N43 after 18 to 24 hrs. Format: functional. In short, it runs like this:
as §1

Test [7] relates to Staphylococcus aureus. Briefly: Antibacterial activity against Staphylococcus aureus ATCC 27660 after 18 to 24 hrs. Format: functional. In outline:
as §1

For test [8], the system named is Porphyromonas gingivalis. Briefly: Antibacterial activity against Porphyromonas gingivalis ATCC 53978 after 18 to 24 hrs. Format: functional. In outline: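 P. gingivalis maintained in cooked meat medium with glucose, hemin and vitamin K at 37°C, anaerobic. MIC run in both cooked meat medium and TSB: 4.5 × 10⁵ CFU/ml with serial dilutions, 18 to 24 h, lowest concentration without visible turbidity. Triplicate.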

Test [9] has as its system Aggregatibacter actinomycetemcomitans. Briefly: Antibacterial activity against Actinobacillus actinomycetemcommitans CU1000 after 18 to 24 hrs. Format: functional. In outline: as §1
For test [10], the system named is Actinomyces viscosus. Briefly: Antibacterial activity against Actinomyces viscosus after 18 to 24 hrs. Format: functional. In short, it runs like this: as §1
The subject of test [11] is Streptococcus mutans. Briefly: Antibacterial activity against Streptococcus mutans ATCC 33402 after 24 to 48 hrs. Format: functional. In short, it runs like this: (§2)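 MBC: wells at the MIC plus one dilution above and below plated on agar; after 24 to 48 h growth, MBC = lowest concentration giving no visible growth on the agar surface.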
Test [12] has as its system Streptococcus mutans. Briefly: Antibacterial activity against Streptococcus mutans isolate N32 after 24 to 48 hrs. Format: functional. In outline:
as §2

In test [13] the test system is Streptococcus mutans. The experiment in a line: Antibacterial activity against Streptococcus mutans isolate N43 after 24 to 48 hrs. Format: functional. In outline:
as §2

The test system of test [14] is Staphylococcus aureus. The experiment in a line: Antibacterial activity against Staphylococcus aureus ATCC 27660 after 24 to 48 hrs. Format: functional. In short, it runs like this:
as §2

Test [15] concerns Porphyromonas gingivalis. The experiment in a line: Antibacterial activity against Porphyromonas gingivalis ATCC 53978 after 24 to 48 hrs. Format: functional. In short, it runs like this: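 P. gingivalis MBC, anaerobic, from MIC plates run in cooked meat medium and TSB: the MIC well and one dilution above and below plated; lowest concentration with no visible agar growth after 24 to 48 h.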

Test [16] concerns Aggregatibacter actinomycetemcomitans. Briefly: Antibacterial activity against Actinobacillus actinomycetemcommitans CU1000 after 24 to 48 hrs. Format: functional. In short, it runs like this: as §2
The test system of test [17] is Actinomyces viscosus. The experiment in a line: Antibacterial activity against Actinomyces viscosus after 24 to 48 hrs. Format: functional. In short, it runs like this: as §2
Test [18] deals with Streptococcus mutans. The experiment in a line: Antibacterial activity against Streptococcus mutans ATCC 33402 assessed as log cell killing at 10 times MIC within 1 minute by time kill study. Format: functional.
In test [19] the test system is Streptococcus mutans. The experiment in a line: Antibacterial activity against Streptococcus mutans ATCC 33402 assessed as log cell killing at MIC after 1 hr by time kill study. Format: functional, organism-based.
Test [20] has as its system Candida albicans. The experiment in a line: Antifungal activity against Candida albicans ATCC 90028 after 24 hrs by broth microdilution assay. The settings on record: ATCC 90028, 24 h. Format: functional. In outline: (§3)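 CLSI M27-A2 broth microdilution. Colonies from 24-h YPD agar culture suspended in 0.85% saline, set to 0.5 McFarland (OD 530 nm). Final inoculum 0.5–2.5 × 10³ CFU/ml in RPMI 1640 + 0.165 M MOPS pH 7.0. DMSO stock diluted to final 0.016–16 μg/ml. 35°C, visual read at 24 h against the drug-free well. Duplicate.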

Test [21] concerns Candida albicans. The experiment in a line: Antifungal activity against Candida albicans 44 after 24 hrs by broth microdilution assay. The settings on record: Candida albicans, 44, 24 h. Format: functional. In short, it runs like this: as §3
Test [22] has as its system Candida albicans. Briefly: Antifungal activity against Candida albicans M70 after 24 hrs by broth microdilution assay. Format: functional. The settings on record: M70, 24 h. In short, it runs like this: as §3
For orientation: In broth dilution the organism is exposed to a series of concentrations in liquid medium.

Another test concerns Candida dubliniensis. Briefly: Antifungal activity against Candida dubliniensis NCPF3949 after 24 hrs by broth microdilution assay. Format: functional. As to conditions: NCPF3949, 24 h. In outline:
as §3

A further test deals with Nakaseomyces glabratus. The experiment in a line: Antifungal activity against Candida glabrata ATCC 90030 after 24 hrs by broth microdilution assay. Format: functional. The settings on record: ATCC 90030, 24 h. In short, it runs like this: as §3
The test system of the next test is Pichia kudriavzevii. Briefly: Antifungal activity against Candida krusei ATCC 6258 after 24 hrs by broth microdilution assay. Format: functional. As to conditions: ATCC 6258, 24 h. In short, it runs like this: as §3
In a further test the test system is Candida parapsilosis. Briefly: Antifungal activity against Candida parapsilosis ATCC 22019 after 24 hrs by broth microdilution assay. Format: functional. As to conditions: Lodderomyces parapsilosis, ATCC 22019, 24 h. In short, it runs like this: as §3
A further test has as its system Candida tropicalis. Briefly: Antifungal activity against Candida tropicalis ATCC 750 after 24 hrs by broth microdilution assay. Format: functional. As to conditions: ATCC 750, 24 h. In short, it runs like this: as §3
In test [23] the test system is Streptococcus mutans. The experiment in a line: Antibacterial activity against Streptococcus mutans ATCC 33402 assessed as inhibition of biofilm formation at >1 ug/ml in presence of 1% sucrose by crystal violet staining. Format: functional, organism-based.
Test [24] concerns Streptococcus mutans. Briefly: Antibacterial activity against Streptococcus mutans ATCC 33402 biofilms assessed as inhibition of adherent biomass growth at >2.5 ug/ml in presence of 1% sucrose by crystal violet staining. Format: functional, organism-based. In short, it runs like this: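 1 × 10⁵ CFU seeded in 96-well plates in BHI + 1% sucrose to form a biofilm, then exposed to increasing concentrations. After PBS washes to remove planktonic cells, methanol fixation and crystal violet staining, absorbance read at 595 nm. Reported as change from day-2 cultures before compound addition. Triplicate; SD.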

Test [25] has as its system Streptococcus mutans. Briefly: Antibacterial activity against Streptococcus mutans ATCC 33402 biofilms assessed as log reduction of viable bacteria at 50 ug/ml. Format: functional. In short, it runs like this: (§4)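 1 × 10⁵ CFU grown 2 days in BHI + 1% sucrose, then compound added for 24 h. Biofilms washed with PBS, disrupted by sonication (30 s) in 2 ml PBS, serially diluted and plated on mitis agar for viable counts.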

The test system of test [26] is Streptococcus mutans. Briefly: Antibacterial activity against Streptococcus mutans ATCC 33402 biofilms assessed as bacterial dead cells at 50 ug/ml after 24 hrs by fluorescence confocal microscopy. Format: functional, organism-based. In short, it runs like this:
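2-day sucrose biofilms treated 24 h with 0 or 50 μg/ml, washed three times with PBS, stained 15 min in the dark with LIVE/DEAD dye diluted 1:1,000, washed once. Imaged by confocal laser scanning microscopy at 488 and 543 nm, side and top views.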

Test [27] concerns Streptococcus mutans. Briefly: Antibacterial activity against Streptococcus mutans ATCC 33402 in presence of 10% human saliva. Format: functional.
The subject of test [28] is Streptococcus mutans. The experiment in a line: Antibacterial activity against Streptococcus mutans ATCC 33402 in presence of 25% human saliva. Format: functional.
The test system of test [29] is Streptococcus mutans. Briefly: Antibacterial activity against Streptococcus mutans ATCC 33402 in presence of 50% human saliva. Format: functional.
Test [30] concerns RAW264.7. Briefly: Inhibition of Pseudomonas aeruginosa LPS-induced TNFalpha production in mouse RAW264.7 cells at 9.5 nM after 6 hrs by ELISA. Format: functional, cell-based. In outline: (§5)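 RAW 264.7 macrophages plated overnight at 1 × 10⁶ cells/well, then stimulated with 100 ng/ml LPS together with test agent for 6 h at 37°C. TNF-α in the medium measured by mouse TNF-α ELISA. Triplicate; SE; t test.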

Test [31] concerns Nucleic Acid. Briefly: Binding affinity to single stranded GC-rich oligonucleotide assessed as retardation of oligonucleotide movement by agarose gel electrophoresis. Format: nucleic-acid assay.
Test [32] relates to RAW264.7. Briefly: Inhibition of Pseudomonas aeruginosa LPS-induced TNFalpha production in mouse RAW264.7 cells at 7 nM after 6 hrs by ELISA. Format: functional, cell-based. In short, it runs like this: as §5
A general note: An ELISA detects its analyte on a solid surface through an enzyme-linked reagent.

Test [33] has as its system Streptococcus mutans. The experiment in a line: Antibacterial activity against Streptococcus mutans ATCC 33402 biofilms assessed as log reduction of viable bacteria at 500 ug/ml. Format: functional, organism-based. In outline:
as §4

Converted amounts (≈) assume the structure as drawn. The source made the active and inactive calls. No cut-off for these calls is given here.

The text below walks through data of ChEMBL document CHEMBL1137654, “Activity of an antimicrobial peptide mimetic against planktonic and biofilm cultures of oral pathogens” (2007).

On to `NCCc1cc(Br)cc(C#Cc2cccc(C#Cc3cc(Br)cc(CCN)c3)c2)c1`, for which the result in the test on Nucleic Acid [1], in the test with Nucleic Acid [2], with Streptococcus mutans [3], with Streptococcus mutans [19], in the test on Streptococcus mutans [23] and in the test with Streptococcus mutans [24] was Active. Moreover, the result in the test on Streptococcus mutans [26], with RAW264.7 [30] and in the test with Nucleic Acid [31] was Active. The MIC in the test on Streptococcus mutans [4] came to 0.5 µg/mL (≈ 0.957 µM); against Streptococcus mutans [5] it was 0.5 µg/mL (≈ 0.957 µM); with Streptococcus mutans [6], 0.5 µg/mL (≈ 0.957 µM); against Staphylococcus aureus [7], 0.25 µg/mL (≈ 0.479 µM); against Porphyromonas gingivalis [8], 2.5 µg/mL (≈ 4.79 µM); in [9], 0.4 µg/mL (≈ 0.766 µM). Moreover, the MIC turned out to be 0.8 µg/mL (≈ 1.53 µM) against Actinomyces viscosus [10]; 1 µg/mL (≈ 1.91 µM) against Candida albicans [20]; 0.5 µg/mL (≈ 0.957 µM) with Candida albicans [21]; 0.5 µg/mL (≈ 0.957 µM) with Candida albicans [22]; 1 µg/mL (≈ 1.91 µM) against Candida dubliniensis; 1 µg/mL (≈ 1.91 µM) in the test on Nakaseomyces glabratus. The MIC with Pichia kudriavzevii is 1 µg/mL (≈ 1.91 µM); against Candida parapsilosis it was 1 µg/mL (≈ 1.91 µM); against Candida tropicalis it was 1 µg/mL (≈ 1.91 µM); in the test on Streptococcus mutans [27], 1 µg/mL; with Streptococcus mutans [28], 1 µg/mL; in the test with Streptococcus mutans [29], 0.5 µg/mL. Moreover, the MBC in the test with Streptococcus mutans [11] stood at 1.25 µg/mL (≈ 2.39 µM); with Streptococcus mutans [12] it was 1.25 µg/mL (≈ 2.39 µM); in the test on Streptococcus mutans [13] it was 1.25 µg/mL (≈ 2.39 µM); with Staphylococcus aureus [14] it was 0.8 µg/mL (≈ 1.53 µM); in the test on Porphyromonas gingivalis [15] it was 2.5 µg/mL (≈ 4.79 µM); in test [16], 1.5 µg/mL (≈ 2.87 µM). This compound also showed an MBC in the test with Actinomyces viscosus [17] of 1.5 µg/mL (≈ 2.87 µM). In addition, the Activity is listed as more than 2 in the test with Streptococcus mutans [18] and 3 with Streptococcus mutans [25]. Besides, the minimum fungicidal concentration (MFC) – broadly, the lowest tested concentration that kills the fungus rather than only halting it – against Candida albicans [20] was 2 µg/mL (≈ 3.83 µM); against Candida albicans [21] it was 1 µg/mL (≈ 1.91 µM); in the test on Candida albicans [22] it was 1 µg/mL (≈ 1.91 µM); with Candida dubliniensis it was 2 µg/mL (≈ 3.83 µM); in the test on Nakaseomyces glabratus it was 2 µg/mL (≈ 3.83 µM); with Pichia kudriavzevii it was 2 µg/mL (≈ 3.83 µM). The minimal fungicidal concentration (MFC) against Candida parapsilosis and against Candida tropicalis was 2 µg/mL (≈ 3.83 µM) each time.
In the case of POLYMYXIN B, in the test on RAW264.7 [32], the result was Active.
Regarding `CN(C)[C@@H]1C(O)=C(C(N)=O)C(=O)[C@@]2(O)C(O)=C3C(=O)c4c(O)cccc4[C@@](C)(O)[C@H]3C[C@@H]12`, the result with Streptococcus mutans [33] was Active.
